The values that follow come from ChEMBL document CHEMBL1156296, “Development of novel, highly potent inhibitors of V-RAF murine sarcoma viral oncogene homologue B1 (BRAF): increasing cellular potency through optimization of a distal heteroaromatic group” (J Med Chem, 2010).

A value given as a limit tells only on which side of the number the result lay.

The nature of data set [1]: Half life in BALB/cAnNCrl mouse at 20 mg/kg, po. Also on record: dose 20 mg/kg, route oral. As to conditions: in vivo. The data set is classed as ADME, organism-based. An outline of the steps:
(§1)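 Female BALB/cAnNCrl mice, at least 6 weeks old, dosed once by oral gavage at 10 mL/kg in DMSO/water 1:19 v/v. Blood was taken at six or eight time points from 15 min to 18 or 24 h, three mice per time point, by terminal cardiac puncture under halothane or isoflurane into heparinized syringes. Plasma was snap frozen and stored at -70 °C.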

Data set [2] is described as follows: Growth inhibition of wild type human WM1361 cells after 5 days by SRB assay. As to conditions: WM1361, 120 h. On the technique in general: Sulforhodamine B stains cellular protein and so reports cell mass.
The nature of data set [3]: Selectivity ratio of GI50 for human WM266.4 cells expressing BRAF V600E mutant to GI50 for human WM1361 cells.
Data set [4] in a line: Cmax in BALB/cAnNCrl mouse at 20 mg/kg, po. The data set is classed as ADME, organism-based. Also on record: dose 20 mg/kg, route oral. As to conditions: in vivo. An outline of the steps: as §1
The nature of data set [5]: Tmax in BALB/cAnNCrl mouse at 20 mg/kg, po. The class given is ADME, organism-based. Also on record: dose 20 mg/kg, route oral. The conditions noted are these: in vivo. An outline of the steps:
as §1

For data set [6], the target named is T1, Serine/threonine-protein kinase B-raf (Homo sapiens, UniProt P15056, V600E). Nature of the data set: Inhibition of BRAF V600E mutant ERK phosphorylation in human WM266.4 cells. The data set is classed as cell-based. The method in brief:
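WM266.4 melanoma cells, which carry mutant V600E BRAF, exposed to inhibitor for 6 h. ERK phosphorylation (pERK) measured and IC50 derived. Run in triplicate, with a few compounds measured once.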

Data set [7] in a line: Metabolic stability in mouse liver microsomes. The data set is classed as ADME, Microsome. An outline of the steps: (§2)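 Phase I microsomal incubation of compound at 10 μM for 30 min, stopped with 3 volumes of methanol containing 500 nM roscovitine as internal standard. Parent and metabolites were measured by LC-MS, positive-ion electrospray, on a polar reversed-phase column.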

The target of data set [8] is T1, Serine/threonine-protein kinase B-raf. The data set is described as follows: Inhibition of human BRAF V600E mutant expressed in baculovirus system. The method in brief:
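Isolated purified V600E BRAF kinase with a 45 min incubation. Enzyme inhibition measured and IC50 derived. Run in triplicate, with one compound measured once.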

Data set [9] is described as follows: Oral bioavailability in BALB/cAnNCrl mouse at 20 mg/kg. The conditions noted are these: in vivo. The class given is ADME, organism-based. The method in brief: (§3)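 Female BALB/cAnNCrl mice, at least 6 weeks old. The oral arm was gavage at 10 mL/kg in DMSO/water 1:19. The iv arm was 2 mg/kg (~4 μmol/kg) at 10 mL/kg in DMSO/Tween-20/water 10:1:89, sampled at seven or eight points from 5 min to 18 or 24 h. Three mice per time point, terminal cardiac blood, plasma.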

Another data set has as its system Liver microsomes. Nature of the data set: Metabolic stability in human liver microsomes. The data set is classed as ADME, Microsome. The method in brief:
as §2

Data set [10] is described as follows: Growth inhibition of human WM266.4 cells expressing BRAF V600E mutant after 5 days by SRB assay. The class given is functional. The conditions noted are these: WM 266-4, 120 h.
The nature of data set [11]: Cmax in BALB/cAnNCrl mouse at 10 mg/kg, po. The class given is ADME, organism-based. Also on record: dose 10 mg/kg, route oral. The conditions noted are these: in vivo. The method in brief:
as §1

Data set [12] is described as follows: Half life in BALB/cAnNCrl mouse at 10 mg/kg, po. The data set is classed as ADME, organism-based. More on the design: dose 10 mg/kg, route oral. As to conditions: in vivo. An outline of the steps: as §1
Data set [13] in a line: Oral bioavailability in BALB/cAnNCrl mouse at 10 mg/kg. The data set is classed as ADME, organism-based. The conditions noted are these: in vivo. An outline of the steps: as §3
The nature of data set [14]: Tmax in BALB/cAnNCrl mouse at 10 mg/kg, po. As to conditions: in vivo. The data set is classed as ADME, organism-based. Also on record: dose 10 mg/kg, route oral. The method in brief: as §1
Data set [15] can be described thus: Growth inhibition of human WM266.4 cells expressing BRAF V600E mutant after 96 hrs by SRB assay.
The nature of data set [16]: Ratio of plasma concentration in Crl:CD1-Foxn1nu mouse to GI50 for human WM266.4 cells xenografted in Crl:CD1-Foxn1nu mouse. The class given is ADME. As to conditions: in vivo. In general terms: A xenograft is tissue or cells of one species grown in another, often human tumour cells in immunodeficient mice.

As usually defined, the half-life is how long it takes for the measured level to halve. As usually defined, the GI50 is the concentration at which growth is held to half of that of the control. A high value points to less potent growth inhibition. The Cmax is the maximum level reached in the sampled fluid or tissue. A word on the Tmax: it is the time from dosing to the highest level. As usually defined, the IC50 is the point on the concentration scale where inhibition reaches its midpoint. Higher therefore signals a need for much substance. For orientation: bioavailability means dose-corrected exposure relative to a reference, in per cent.

T1 sequence (P15056 2-766 V600E limits assumed): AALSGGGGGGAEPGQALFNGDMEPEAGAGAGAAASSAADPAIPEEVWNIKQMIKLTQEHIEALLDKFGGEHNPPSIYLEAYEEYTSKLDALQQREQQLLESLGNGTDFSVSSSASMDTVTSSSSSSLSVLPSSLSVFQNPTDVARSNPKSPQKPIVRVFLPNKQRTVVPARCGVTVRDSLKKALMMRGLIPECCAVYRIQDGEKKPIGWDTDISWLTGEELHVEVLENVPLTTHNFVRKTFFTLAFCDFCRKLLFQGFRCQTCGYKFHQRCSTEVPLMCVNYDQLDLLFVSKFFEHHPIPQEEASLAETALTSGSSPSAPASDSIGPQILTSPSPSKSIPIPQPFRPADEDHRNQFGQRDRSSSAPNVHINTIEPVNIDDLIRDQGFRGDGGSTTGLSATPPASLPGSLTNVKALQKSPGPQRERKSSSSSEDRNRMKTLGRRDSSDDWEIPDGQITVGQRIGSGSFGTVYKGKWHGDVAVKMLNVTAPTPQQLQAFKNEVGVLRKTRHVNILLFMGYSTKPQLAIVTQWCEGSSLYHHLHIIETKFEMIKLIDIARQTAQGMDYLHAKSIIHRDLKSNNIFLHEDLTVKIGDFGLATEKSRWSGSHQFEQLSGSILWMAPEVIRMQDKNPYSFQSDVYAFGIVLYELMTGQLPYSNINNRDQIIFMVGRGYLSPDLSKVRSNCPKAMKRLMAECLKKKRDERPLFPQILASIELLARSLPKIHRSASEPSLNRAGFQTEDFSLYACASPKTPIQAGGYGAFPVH

Take `Cn1c(=O)[nH]c2nccc(Oc3ccc(NC(=O)Nc4cc(C(C)(C)C)nn4-c4ccccc4)c4ccccc34)c21`: in [1], the half-life is 1.91 h. Also, the concentration for 50% growth inhibition (GI50) was determined as 1200 nM in [2] and 24 nM in data set [10]. Moreover, in [3], the “fold change (FC)” value was found to be 49. The molecule further showed a Cmax in data set [4] of 35.5 µM. Moreover, the time to peak (Tmax) in data set [5] was 1.5 h. For the same molecule, the IC50 in data set [6] was determined as 19 nM; in data set [8] it was 251 nM. The Stability (in data set [7]; in the data set with Liver microsomes) was under 30% each time. This molecule came in with a bioavailability in data set [9] of 33%.
With `Cc1ccc(-n2nc(C(C)(C)C)cc2NC(=O)Nc2ccc(Oc3ccnc4[nH]c(=O)[nH]c34)cc2F)cc1`, the GI50 in data set [2] is 790 nM; in [10] it was 46 nM. For the same molecule, in data set [3], the “fold change (FC)” value worked out at 17. The Cmax in data set [11] is 7.42 µM. For the same molecule, the half-maximal inhibitory concentration (IC50) in data set [6] worked out at 40 nM; in data set [8] it was 110 nM. Also, the half-life in data set [12] is 5.3 h. The molecule further gave a bioavailability in [13] of 7%. The Tmax in data set [14] amounted to 1.5 h.
As to `Cc1ccc(-n2nc(C(C)(C)C)cc2NC(=O)Nc2ccc(Oc3ccnc4[nH]c(=O)n(C)c34)c3ccccc23)cc1`, the highest level in [11] (Cmax) was 43.3 µM. Also, the IC50 in data set [6] stood at 26 nM; in data set [8] it was 2280 nM. Also, the Stability (in data set [7]; in the data set on Liver microsomes) was under 30% each time. The same molecule showed a half-life in data set [12] of 8.4 h. For the same molecule, in data set [13], the bioavailability came to 43%. For the same molecule, in data set [14], the time to peak (Tmax) came out at 1 h. Besides, in data set [10], the 50% growth inhibitory concentration (GI50) came to 16 nM.
For the molecule `CC(C)(C)c1cc(NC(=O)Nc2ccc(Oc3ccnc4[nH]c(=O)[nH]c34)cc2)n(-c2ccccc2)n1`, the concentration for 50% growth inhibition (GI50) in data set [2] worked out at 3200 nM; in data set [10], 390 nM. The “fold change (FC)” value in data set [3] is 8. The IC50 in data set [6] was found to be 620 nM; in [8] it was 94 nM.
As to `Cc1ccc(-n2nc(C(C)(C)C)cc2NC(=O)Nc2ccc(Oc3ccnc4c3[nH]c(=O)n4C)cc2)cc1`, the IC50 came out at 36 nM in data set [6] and 3000 nM in data set [8]. In data set [15], this molecule registered a 50% growth inhibitory concentration (GI50) of 52 nM.
As for `CNC(=O)c1cc(Oc2ccc(NC(=O)Nc3ccc(Cl)c(C(F)(F)F)c3)cc2)ccn1` [SORAFENIB], it took 4500 nM to inhibit growth in data set [2] by half (GI50). For the same molecule, the “fold change (FC)” value in data set [3] is reported as 1.
Turning to `CC(C)(C)c1cc(NC(=O)Nc2ccc(Oc3ccnc4[nH]c(=O)[nH]c34)cc2F)n(-c2ccccc2)n1`, the results for the concentration for 50% growth inhibition (GI50) in [2] and in [10] were 660 nM and 39 nM, respectively. In [3], the “fold change (FC)” value stood at 17. Further, the peak level in data set [11] (Cmax) was 15 µM. For the same molecule, the results for the IC50 in [6] and in data set [8] were 135 nM and 75 nM, respectively. Also, the half-life in data set [12] is 2.8 h. The bioavailability in [13] was 24%. Also, in data set [14], the time of peak concentration (Tmax) turned out to be 0.25 h.
Regarding `Cn1c(=O)[nH]c2nccc(Oc3ccc(NC(=O)Nc4cc(C(C)(C)C)nn4-c4cccnc4)c4ccccc34)c21`, the peak level in [11] (Cmax) was 4.21 µM. Besides, the values for the 50% inhibitory concentration (IC50) in data set [6] and in [8] were 100 nM and 790 nM, respectively. In data set [12], this molecule had a half-life of 0.8 h. For the same molecule, the bioavailability in data set [13] stood at 5%. For the same molecule, the Tmax in data set [14] amounted to 0.5 h. Growth in [10] was halved (GI50) at 69 nM.
`Cc1ccc(-n2nc(C(C)(C)C)cc2NC(=O)Nc2ccc(Oc3ccnc4[nH]c(=O)[nH]c34)cc2)cc1` had a half-life in data set [1] of 4 h. For the same molecule, the Cmax in data set [4] was found to be 3.67 µM. For the same molecule, in [5], the time to peak (Tmax) came to 0.5 h. Also, the IC50 in data set [6] turned out to be 420 nM; in [8], 142 nM. Moreover, the Ratio in data set [16] was 12. Further, the bioavailability in data set [9] turned out to be 6.5%. The same molecule displayed a GI50 in data set [10] of 300 nM.
